Measured values: BindingDB's records for doi:10.1021/jm010131q (National Center For Genetic Engineering and Biotechnology …, 2002)

Tests used:
[1] = Antiplasmodial activity IC50 against Plasmodium falciparum K1CB1 DHFR double-mutant ([…])
[2] = biological target: Bifunctional dihydrofolate reductase-thymidylate synthase (Plasmodium falciparum (isolate K1 / Thailand), UniProt P13922); assay: Inhibition of the wild-type dihydrofolate reductase (DHFR)
In short: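 Assay at 25 °C: 50 mM TES pH 7.0, 75 mM β-mercaptoethanol, 1 mg/mL BSA, 100 µM H2folate and 100 µM NADPH. NADPH oxidation followed at 340 nm. Ki derived from IC50 as Ki(1+[S]/Km), assuming competitive inhibition.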

Bifunctional dihydrofolate reductase-thymidylate synthase, sequence (P13922 whole entry): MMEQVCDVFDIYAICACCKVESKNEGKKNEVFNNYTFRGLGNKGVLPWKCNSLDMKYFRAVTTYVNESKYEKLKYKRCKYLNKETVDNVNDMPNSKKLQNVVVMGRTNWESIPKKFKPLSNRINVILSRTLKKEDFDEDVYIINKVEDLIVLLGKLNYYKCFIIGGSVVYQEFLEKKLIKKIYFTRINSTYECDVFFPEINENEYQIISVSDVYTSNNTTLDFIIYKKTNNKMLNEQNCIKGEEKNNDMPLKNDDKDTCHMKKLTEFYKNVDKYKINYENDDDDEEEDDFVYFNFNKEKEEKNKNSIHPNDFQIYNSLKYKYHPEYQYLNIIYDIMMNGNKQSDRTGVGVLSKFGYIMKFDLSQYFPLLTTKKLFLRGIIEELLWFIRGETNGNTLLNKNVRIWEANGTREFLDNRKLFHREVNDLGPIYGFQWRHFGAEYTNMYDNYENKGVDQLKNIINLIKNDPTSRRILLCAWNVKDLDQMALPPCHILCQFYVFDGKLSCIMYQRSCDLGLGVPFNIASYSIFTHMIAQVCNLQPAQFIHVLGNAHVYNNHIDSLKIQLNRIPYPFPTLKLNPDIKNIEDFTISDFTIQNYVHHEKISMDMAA

SMILES | IC50 [1] [µM] | Ki [2] [µM]
CCc1nc(N)nc(N)c1-c1ccc2c(c1)OCO2 [5-Benzo[1,3]dioxol-5-yl-6-ethyl-pyrimidine-2,4-diamine] | 21.5 | –
CCOc1c(Br)cc(-c2c(N)nc(N)nc2CC)cc1Br [5-(3,5-Dibromo-4-ethoxy-phenyl)-6-ethyl-pyrimidine-2,4-diamine] | 17.4 | 0.007
CCc1nc(N)nc(N)c1-c1ccc(Cl)cc1Cl [5-(2,4-Dichloro-phenyl)-6-ethyl-pyrimidine-2,4-diamine] | 22.5 | 0.0126
CCc1nc(N)nc(N)c1-c1ccc(OC)cc1 | > 25 | 0.0009
CCc1nc(N)nc(N)c1-c1ccc(OCc2ccc(Cl)cc2Cl)c(OC)c1 [5-[4-(2,4-Dichloro-benzyloxy)-3-methoxy-phenyl]-6-ethyl-pyrimidine-2,4-diamine] | > 50 | 0.001
Cc1nc(N)nc(N)c1-c1ccccc1 | 30.8 | 0.0109
CCc1nc(N)nc(N)c1-c1ccc(C)cc1 [6-ethyl-5-(4-methylphenyl)pyrimidine-2,4-diamine] | 12.7 | –
CCCCCCc1nc(N)nc(N)c1-c1ccccc1 [6-hexyl-5-phenylpyrimidine-2,4-diamine] | 1.3 | –
COC(=O)CCCc1nc(N)nc(N)c1-c1ccc(Cl)cc1 | 22.3 | –
Nc1ncc(Cc2ccc(OCCCOc3cc(Cl)c(Cl)cc3Cl)cc2)c(N)n1 [5-{4-[3-(2,4,5-Trichloro-phenoxy)-propoxy]-benzyl}-pyrimidine-2,4-diamine] | 3.5 | 0.0009
COc1cc(Cc2cnc(N)nc2N)ccc1OCc1cc(OC)c(OC)c(OC)c1 [5-[3-Methoxy-4-(3,4,5-trimethoxy-benzyloxy)-benzyl]-pyrimidine-2,4-diamine] | 27.8 | 0.0006
COC(=O)CCCc1nc(N)nc(N)c1-c1ccccc1 [4-(2,6-Diamino-5-phenyl-pyrimidin-4-yl)-butyric acid methyl ester] | 31.3 | –
COc1ccc(CCCc2nc(N)nc(N)c2-c2cccc(Cl)c2)cc1 [5-(3-Chloro-phenyl)-6-[3-(4-methoxy-phenyl)-propyl]-pyrimidine-2,4-diamine] | 2.7 | –
Nc1ncc(-c2cccc(Cl)c2)c(N)n1 [5-(3-Chloro-phenyl)-pyrimidine-2,4-diamine] | 8.8 | 0.0063
COc1cc(Cc2cnc(N)nc2N)ccc1OCCCc1ccccc1 [5-[3-Methoxy-4-(3-phenyl-propoxy)-benzyl]-pyrimidine-2,4-diamine] | 11.7 | 0.0018
CCc1nc(N)nc(N)c1-c1cccc(Cl)c1 [5-(3-chlorophenyl)-6-ethylpyrimidine-2,4-diamine] | 1.3 | –

SMILES | IC50 [1] [µM] | Ki [2] [µM]
COc1cc(Cc2cnc(N)nc2N)cc(OC)c1OCc1ccccc1 [5-(4-Benzyloxy-3,5-dimethoxy-benzyl)-pyrimidine-2,4-diamine] | 30.1 | 0.0042
CCc1nc(N)nc(N)c1-c1ccc(-c2ccccc2)cc1 [5-Biphenyl-4-yl-6-ethyl-pyrimidine-2,4-diamine] | 4.4 | 0.188
CCc1nc(N)nc(N)c1-c1ccc(Cl)c(Cl)c1 | 17.4 | –
Cc1nc(N)nc(N)c1-c1ccc(Cl)cc1 | 60.1 | 0.002
Cc1nc(N)nc(N)c1-c1cccc(Cl)c1 [5-(3-chlorophenyl)-6-methylpyrimidine-2,4-diamine] | 4.8 | –
COc1cc(COc2cc(Cc3cnc(N)nc3N)ccc2OCc2ccccc2)cc(OC)c1OC [5-[4-Benzyloxy-3-(3,4,5-trimethoxy-benzyloxy)-benzyl]-pyrimidine-2,4-diamine] | 17.5 | 0.0121
CCc1nc(N)nc(N)c1-c1ccccc1 | 3.3 | –
CCc1nc(N)nc(N)c1-c1ccc(Br)cc1 [5-(4-bromophenyl)-6-ethylpyrimidine-2,4-diamine] | 25 | 0.0003
Nc1nc(N)c(-c2ccccc2)c(CCCc2ccccc2)n1 | 2.3 | –
Nc1nc(N)c(-c2cccc(Cl)c2)c(CCCc2ccccc2)n1 | 3 | –
Nc1ncc(-c2ccccc2)c(N)n1 [5-Phenyl-pyrimidine-2,4-diamine] | 19.4 | –
Nc1ncc(-c2ccc(Cl)cc2)c(N)n1 [5-(4-chlorophenyl)pyrimidine-2,4-diamine] | 26.2 | 0.0024
COC(=O)CCCc1nc(N)nc(N)c1-c1cccc(Cl)c1 [4-[2,6-Diamino-5-(3-chloro-phenyl)-pyrimidin-4-yl]-butyric acid methyl ester] | 36.3 | –
Nc1nc(N)c(-c2ccc(Cl)cc2)c(CCCc2ccccc2)n1 [5-(4-Chloro-phenyl)-6-(3-phenyl-propyl)-pyrimidine-2,4-diamine] | 10.6 | –
Nc1nc(N)c(-c2cccc(Cl)c2)c(CCOCCCOc2ccccc2)n1 [5-(3-chlorophenyl)-6-[2-(3-phenoxypropoxy)ethyl]pyrimidine-2,4-diamine] | 3.3 | –
CCc1nc(N)nc(N)c1-c1ccc(C(C)(C)C)cc1 [5-(4-tert-butylphenyl)-6-ethylpyrimidine-2,4-diamine] | 3.9 | 0.0006
